FN deposit inh = fibronectin deposition inhibition; 0.086% of 350,000 active; inhibition, % at 12.6 µM; AID 743247; AH1F fibroblasts, Alexa488-fibronectin deposition fluorescence, overnight;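 active means mean inhibition across replicates of 30% or more, regardless of how many single replicates reach that level; inconclusive means mean under 30% yet at least half of replicates reach 30%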
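Schedule: 1 h cell adhesion before compound, then overnight fibronectin incubation; test system: AH1F fibroblast monolayer depositing Alexa488-labelled fibronectin into matrix; quantity: 10000 AH1F cells per well; probe or stimulus: fluorescent fibronectin at 24 nM final; signal: fluorescence, ex 485 nm, em 525 nm; evaluation: percent inhibition as loss of matrix-bound fibronectin fluorescence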
CASP6 VEID inh = caspase-6 (human) enzyme inhibition; P55212; purified caspase-6, Z-VEID-R110 cleavage fluorescence; inhibition, % at 12.5 µM; 0.53% of 350,000 active; AID 686996;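 active means mean inhibition across replicates at least about 35%, with every replicate also reaching that limit, limit read from the data; inconclusive means only one of the two criteria met; inactive means neither criterion met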
Target sequence (P55212 24-179 limits assumed): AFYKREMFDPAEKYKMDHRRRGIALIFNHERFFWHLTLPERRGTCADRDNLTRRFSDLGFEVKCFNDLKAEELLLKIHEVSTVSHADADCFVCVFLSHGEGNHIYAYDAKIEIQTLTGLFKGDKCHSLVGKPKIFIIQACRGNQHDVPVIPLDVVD
Target sequence (P55212 194-293 limits assumed): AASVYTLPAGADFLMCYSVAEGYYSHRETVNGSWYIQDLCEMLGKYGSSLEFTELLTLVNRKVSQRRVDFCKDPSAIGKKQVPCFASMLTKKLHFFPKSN
XiGFP reactiv = activators of X-chromosome reactivation in mouse fibroblasts. 0.055% of 360,000 active. activation, % at 7.58 µM. XiGFP mouse fibroblasts, % GFP-positive cells imaging, 3 d; cells co-treated with 5-aza-dC sensitizer; scaled so ellipticine positive control = 100%;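 active means mean normalized replicate activation at least 10% and every replicate at or above 10%; inconclusive means only one of the two criteria met; inactive means mean below 10% and not all replicates reach 10%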
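System: XiGFP fibroblasts, SV40-immortalized. Medium: DMEM plus 5-aza-dC sensitizer. Doses: single point. Timing: 3 d treatment, 15 min room-temperature fixation. Control set: ellipticine 6 µM.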
CaV13 FRET inh = Primary screen for inhibitors of IQ motif and Ca2+-dependent inactivation inhibitor domain binding in CACNA1D, Förster resonance energy transfer in living cells, … | inhibition, % at 12.3 µM | HEK cells, CFP/YFP FRET ICDI-IQ, plate reader, 10 min; percent FRET-ratio fall versus neutral wells | 0.098% of 340,000 active;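 active means mean replicate inhibition of at least 30% and at least 1% of replicates passing that level; inconclusive means only one of the two criteria is met; inactive means neither criterion is met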
DENV2 CPE rescue = protects cells from dengue virus 2 cytopathic effect | DENV2-infected cells, cytopathic effect rescue, plate reader | CPE inhibition, % at 9.99 µM | 1.7% of 350,000 active; in the data active means CPE inhibition above about 20%, passing the limit was not always enough; inconclusive means no clear call, values can overlap the other calls; tested in BHK-21 cells
A number is an active result; . = inactive; ? = inconclusive; / = no result shown; ! = not active in a repeat. In the library only some 2% were active in any assay of this set; here they are far more common.

SMILES	FN deposit inh	CASP6 VEID inh	XiGFP reactiv	CaV13 FRET inh	DENV2 CPE rescue
CN(C)C(=O)C[C@H]1C=C[C@@H](NC(=O)C2CC2)[C@@H](CO)O1	.	.	.	/	.
COCC(=O)N1CC2(CN(C(=O)c3ccccn3)C2)c2c(n(C)c3cc(OC)ccc23)[C@H]1CO	/	.	.	/	.
COc1ccc2c3c(n(C)c2c1)[C@H](CO)NCC31CN(Cc2ccccc2F)C1	/	/	.	/	.
O=C(C1CC1)N1CC(=O)N2[C@H](CO)[C@H](c3ccc(Br)cc3)[C@H]2C1	.	.	.	/	?
CCOC(=O)c1cn(CC)c2cc3c(cc2c1=O)OCO3	.	.	.	.	24.7
CCCNC(=O)N(C)C[C@H]1Oc2cc(C3=CCCCC3)ccc2S(=O)(=O)N([C@H](C)CO)C[C@@H]1C	.	.	.	/	.
C[C@H](O)[C@@H]1C(=O)N2CCc3c([nH]c4ccccc34)[C@@H]2C[C@@H]1N(C)Cc1ccc(Cl)cc1	/	.	.	.	.
CCOc1ccccc1C1C(C(=O)Nc2ccccc2OC)=C(C)Nc2nc(CCCO)nn21 (stereo not drawn)	.	.	.	.	57.3
Cc1nccn1CC1CCc2c(c3ccccc3n2C)C1=O (stereo not drawn)	.	.	.	.	.
C[C@H](CO)N1C[C@H](C)[C@@H](CN(C)C(=O)Cc2ccccc2)OCCCC[C@H](C)Oc2ccc(NC(=O)Nc3cccc4ccccc34)cc2C1=O	/	.	.	/	24
Cc1noc(C)c1NC(=O)N(C)C[C@H]1Oc2ccc(NC(=O)Nc3ccccc3)cc2CC(=O)N([C@@H](C)CO)C[C@H]1C	.	.	.	/	.
CCC(=O)N1CCCCN2[C@@H](CO)[C@H](c3ccc(C#Cc4cccnc4)cc3)[C@@H]2C1	/	.	.	/	.
C[C@@H]1CN([C@H](C)CO)C(=O)c2cc(C3=CCCC3)cnc2O[C@@H]1CN(C)C(=O)Nc1ccc(C(F)(F)F)cc1	.	.	.	/	33
COCCOC(=O)c1[nH]c2c(c1C)C(=O)CC(c1ccco1)C2 (stereo not drawn)	.	49.6	.	.	.
CCC(=O)N1CCC1(C)C(=O)Nc1cccc2cccnc12 (stereo not drawn)	.	78	.	.	.
C=CCn1c(SCC(=O)c2ccc(O)c(O)c2)nnc1-c1cccnc1	.	61.2	.	.	.
O=C(C[C@@H]1C=C[C@H](NS(=O)(=O)c2ccc(F)cc2)[C@@H](CO)O1)NC1CCC1	.	.	.	/	.
C[C@H]1CN([C@@H](C)CO)S(=O)(=O)c2ccc(C3=CCCCC3)cc2O[C@@H]1CN(C)C(=O)c1ccccc1	.	.	.	/	.
Cc1noc(C)c1NC(=O)Nc1ccc2c(c1)C(=O)N([C@@H](C)CO)C[C@H](C)[C@H](CN(C)Cc1ccncc1)OCCCC[C@@H](C)O2	/	.	.	/	.
CO[C@H]1CN(C)C(=O)c2cc(NC(=O)NC(C)C)ccc2OC[C@H](C)N(CC2CC2)C[C@H]1C	.	.	.	/	.
CO[C@@H]1CN(C)C(=O)c2cc(NC(=O)C3CCCC3)ccc2OC[C@H](C)N(C)C[C@H]1C	.	.	.	/	?
O=C(Nc1ccccc1)C1=C[C@H](C2CC2)C[C@H](OCCCCO)O1	.	.	.	.	24!
Cc1cccc(C)c1NC(=O)CN1C(=O)S/C(=C\c2cccn2-c2cccc(C(=O)O)c2)C1=O	/	/	/	.	/
Fc1ccccc1-c1ccc(/C=N/Nc2nc3ccccc3[nH]2)o1	.	.	.	54	.
Fc1ccc(NC(=S)Nc2cccc3cnccc23)cc1	.	36	.	.	.
SMILES	FN deposit inh	CASP6 VEID inh	XiGFP reactiv	CaV13 FRET inh	DENV2 CPE rescue
CC(=O)Oc1ccc2cc(-c3nc4ccccc4n3C)c(=O)oc2c1	/	/	/	33	/
COCC#Cc1ccc([C@H]2[C@H]3CN(Cc4cncnc4)CCCCN3[C@H]2CO)cc1	/	.	.	/	21
COc1ccc(NC(=O)Nc2ccc3c(c2)C(=O)N([C@@H](C)CO)C[C@@H](C)[C@@H](CN(C)S(=O)(=O)c2ccc(F)cc2)OCCCC[C@@H](C)O3)cc1	.	.	.	/	30
NCCN1CCN(CC(=O)N2c3ccccc3C(=O)Nc3cccnc32)CC1	.	.	.	.	.
Cc1oc(-c2ccc(F)cc2)cc1-c1nn2c(-c3ccco3)nnc2s1	/	56.9	/	.	.
O=C(CSc1nnc(-c2ccncc2)o1)Nc1cc(Cl)ccc1C(=O)O	.	.	.	.	39.1
C[C@@H]1CN([C@@H](C)CO)C(=O)c2cc(-c3ccccc3F)cnc2O[C@H]1CN(C)C(=O)CN(C)C	.	.	.	/	.
C[C@H]1CN([C@@H](C)CO)C(=O)c2cccc(NC(=O)c3ccncc3)c2O[C@H]1CN(C)Cc1ccc(C(=O)Nc2ccccc2N)cc1	/	.	.	/	44
COc1ccc2c3c(n(C)c2c1)[C@H](CO)NCC31CCN(Cc2ccccc2F)CC1	/	/	.	/	30.8
Cc1cccc(NC2=C(NCCO)C(=O)c3ccccc3C2=O)c1	.	92	.	.	.
COC(=O)[C@@H]1[C@@H](CO)[C@@H]2Cn3c(ccc(-c4ccccc4)c3=O)[C@@H]2N1CC1CCCCC1	/	/	.	/	33.3
COC(=O)[C@H]1[C@H](CO)[C@H]2Cn3c(ccc(-c4ccccc4)c3=O)[C@H]2N1CC1CCCCC1	/	.	.	/	45.4
CO[C@@H]1CN(C)C(=O)c2ccc(NC(=O)c3ccccc3F)cc2OC[C@H](C)N(C)C[C@H]1C	.	/	.	/	/
Cc1ccc2c(Cl)c(C(=O)N/N=C/c3cccn3C)sc2c1	.	.	.	.	.
C[C@H](NC(=O)c1[nH]cnc1C(=O)Nc1ccccc1)C(=O)OC(C)(C)C	.	.	.	.	.
Cn1cnc(S(=O)(=O)N2C[C@@H](O)COC[C@@H]3O[C@@H](CC(=O)NC4CCCC4)CC[C@H]32)c1	.	.	.	/	114.3
O=C(OCc1ccccc1)N1CCCC2CC1c1ccccc12 (stereo not drawn)	.	53.8	.	.	43.8
CC1(C(=O)NS(=O)(=O)c2ccccc2C(F)(F)F)CCN1C(=O)CCc1ccccc1 (stereo not drawn)	.	.	.	.	49
CC(C)[C@@H]1C(=O)N[C@@H](c2ccc3c(c2)OCO3)C/C=C/C[C@H](C)Oc2ccccc2C(=O)N1C	.	/	.	/	/
COc1ccc(CN(C)C[C@H]2Oc3ccc(NS(=O)(=O)c4ccc(Cl)cc4)cc3CC(=O)N([C@@H](C)CO)C[C@@H]2C)cc1	.	.	.	/	25
